{"source": "paper PMC11865470", "about": "(Communications Biology, 2025)", "key": {"[1]": {"biological_target": "T1, Otop1 channels from human origin (hOtop1) (Homo sapiens, UniProt Q7RTM1)", "T1 sequence (Q7RTM1 1-612)": "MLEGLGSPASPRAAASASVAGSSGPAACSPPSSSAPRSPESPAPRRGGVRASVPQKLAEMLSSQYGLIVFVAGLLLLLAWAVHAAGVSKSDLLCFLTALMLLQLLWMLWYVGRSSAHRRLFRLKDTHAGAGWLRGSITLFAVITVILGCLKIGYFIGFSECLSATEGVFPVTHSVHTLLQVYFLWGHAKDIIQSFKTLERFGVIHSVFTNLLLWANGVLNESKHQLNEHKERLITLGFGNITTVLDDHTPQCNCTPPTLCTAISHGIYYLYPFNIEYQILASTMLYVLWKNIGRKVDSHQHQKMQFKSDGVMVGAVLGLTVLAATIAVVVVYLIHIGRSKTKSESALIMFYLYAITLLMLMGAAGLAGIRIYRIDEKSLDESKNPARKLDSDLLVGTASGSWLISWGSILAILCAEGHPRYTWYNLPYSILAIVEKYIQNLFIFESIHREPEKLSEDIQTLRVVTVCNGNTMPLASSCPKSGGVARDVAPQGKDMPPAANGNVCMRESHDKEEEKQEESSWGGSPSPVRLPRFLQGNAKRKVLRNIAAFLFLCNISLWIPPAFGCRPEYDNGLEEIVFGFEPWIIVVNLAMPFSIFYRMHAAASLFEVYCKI", "assay": "whole-cell patch-clamp, pH 5.5-evoked currents", "assay_type": "cell-based", "settings": "10 μM", "outline": "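Channel plasmid (2.5 μg) was co-transfected with EGFP plasmid (0.5 μg) using Lipofectamine 2000 into PAC-knockout HEK293T cells. Whole-cell recording 16–24 h after seeding, with Cs-aspartate pipette solution (pH 7.3). Currents evoked by pH 5.5 bath (160 mM NMDG-Cl, 2 mM CaCl2, 10 mM MES); test compound 10 μM.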"}, "KV3.4": {"biological_target": "T2, KV3.4 (Homo sapiens, UniProt Q03721)", "T2 sequence (Q03721 1-635)": "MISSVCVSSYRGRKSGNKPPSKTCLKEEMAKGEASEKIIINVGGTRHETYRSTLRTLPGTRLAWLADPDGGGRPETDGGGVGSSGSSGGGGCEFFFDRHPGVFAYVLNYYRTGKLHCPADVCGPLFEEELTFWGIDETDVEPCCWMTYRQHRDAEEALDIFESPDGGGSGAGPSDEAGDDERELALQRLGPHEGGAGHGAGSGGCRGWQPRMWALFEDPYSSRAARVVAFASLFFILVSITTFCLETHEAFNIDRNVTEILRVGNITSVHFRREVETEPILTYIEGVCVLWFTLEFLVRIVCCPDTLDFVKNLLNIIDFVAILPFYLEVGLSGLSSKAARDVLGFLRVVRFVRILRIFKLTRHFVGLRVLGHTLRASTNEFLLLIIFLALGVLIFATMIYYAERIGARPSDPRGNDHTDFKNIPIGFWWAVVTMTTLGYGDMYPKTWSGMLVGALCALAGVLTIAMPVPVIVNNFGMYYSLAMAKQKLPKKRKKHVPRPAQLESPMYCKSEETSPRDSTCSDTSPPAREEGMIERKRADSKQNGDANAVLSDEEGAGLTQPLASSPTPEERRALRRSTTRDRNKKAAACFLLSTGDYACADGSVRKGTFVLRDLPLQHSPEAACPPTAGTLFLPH", "assay": "whole-cell patch-clamp, off-target channel, 10 μM compound", "assay_type": "cell-based", "settings": "vs 0.1% DMSO", "outline": "(§1)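 KV channels in transiently transfected HEK293T cells, whole-cell. Pipette (mM): 140 KCl, 2.5 MgCl2, 11 EGTA, 10 HEPES, pH 7.4. Bath (mM): 145 NaCl, 2.8 KCl, 2 CaCl2, 1 MgCl2, 10 glucose, 10 HEPES, pH 7.4. 0.1% DMSO bath applied, then 10 μM test compound. DMSO vs compound inhibition ratio compared by unpaired t-test, n = 5.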"}, "KV4.2": {"biological_target": "T3, KV4.2 (Rattus norvegicus, UniProt Q63881)", "T3 sequence (Q63881 1-630)": "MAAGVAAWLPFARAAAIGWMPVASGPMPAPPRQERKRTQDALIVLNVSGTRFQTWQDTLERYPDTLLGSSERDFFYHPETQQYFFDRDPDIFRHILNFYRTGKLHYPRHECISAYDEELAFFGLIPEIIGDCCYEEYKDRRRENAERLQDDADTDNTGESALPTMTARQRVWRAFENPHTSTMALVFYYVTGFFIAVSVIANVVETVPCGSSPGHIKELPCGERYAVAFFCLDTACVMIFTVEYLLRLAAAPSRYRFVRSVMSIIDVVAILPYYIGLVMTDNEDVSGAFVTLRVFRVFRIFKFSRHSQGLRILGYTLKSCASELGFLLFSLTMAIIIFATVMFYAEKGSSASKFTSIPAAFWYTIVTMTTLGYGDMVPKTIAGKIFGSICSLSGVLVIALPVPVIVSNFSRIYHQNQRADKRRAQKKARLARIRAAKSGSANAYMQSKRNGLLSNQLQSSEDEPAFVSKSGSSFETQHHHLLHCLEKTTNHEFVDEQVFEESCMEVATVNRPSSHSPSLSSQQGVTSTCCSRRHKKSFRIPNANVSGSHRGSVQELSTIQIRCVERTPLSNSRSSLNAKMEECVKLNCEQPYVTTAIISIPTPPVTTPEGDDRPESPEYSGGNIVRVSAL", "assay": "whole-cell patch-clamp, off-target channel, 10 μM compound", "assay_type": "cell-based", "settings": "for sensitivity of channel to compound: vs 0.1% DMSO", "outline": "as §1"}, "KV4.3": {"biological_target": "T4, KV4.3 (Rattus norvegicus, UniProt Q62897)", "T4 sequence (Q62897 1-611 isoform Q62897-3)": "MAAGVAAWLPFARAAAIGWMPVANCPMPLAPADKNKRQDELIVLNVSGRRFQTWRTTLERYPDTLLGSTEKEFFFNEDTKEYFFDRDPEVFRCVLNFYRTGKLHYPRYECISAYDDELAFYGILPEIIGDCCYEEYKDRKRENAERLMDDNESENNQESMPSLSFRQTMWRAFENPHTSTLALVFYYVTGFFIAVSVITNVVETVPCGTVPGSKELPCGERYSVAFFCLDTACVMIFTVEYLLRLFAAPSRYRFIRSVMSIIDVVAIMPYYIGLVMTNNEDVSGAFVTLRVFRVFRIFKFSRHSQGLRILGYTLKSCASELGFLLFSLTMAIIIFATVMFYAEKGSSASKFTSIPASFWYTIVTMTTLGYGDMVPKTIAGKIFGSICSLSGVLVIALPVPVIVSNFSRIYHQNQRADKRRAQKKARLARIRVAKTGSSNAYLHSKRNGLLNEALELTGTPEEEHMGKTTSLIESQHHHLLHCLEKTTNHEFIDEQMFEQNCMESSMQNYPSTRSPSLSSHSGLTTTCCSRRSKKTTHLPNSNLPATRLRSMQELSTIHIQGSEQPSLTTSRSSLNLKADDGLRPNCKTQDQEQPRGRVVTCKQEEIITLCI", "assay": "whole-cell patch-clamp, off-target channel, 10 μM compound", "assay_type": "cell-based", "outline": "as §1"}, "KV7.1": {"system": "KV7.1", "assay": "whole-cell patch-clamp, off-target channel, 10 μM compound", "assay_type": "cell-based, Homo sapiens", "settings": "for sensitivity of channel to compound: vs 0.1% DMSO", "outline": "as §1"}}, "data": [{"smiles": "CC(C)c1noc2ncc(C(=O)c3ccccc3O)cc12", "note": "[HIMOP, (2-hydroxyphenyl)-(3-propan-2-yl-5-isoxazolo[5,4-b]pyridinyl)methanone]", "values": [{"measurement": "effect on hOtop1 currents", "setting": "[1]", "result": "potent potentiation effects"}, {"measurement": "sensitivity of channel to compound", "setting": "KV3.4", "result": "completely resistant"}, {"measurement": "inhibition ratio", "setting": "KV4.2", "result": 14.3, "unit": "%"}, {"measurement": "inhibition ratio", "setting": "KV4.3", "result": 12.9, "unit": "%"}, {"measurement": "inhibition ratio", "setting": "KV7.1", "result": 16.4, "unit": "%"}]}, {"smiles": "Cc1ccc(C(=O)Nc2ccc3ccccc3c2)o1", "note": "[MFaN, 5-methyl-N-2-naphthyl-2-furamide]", "values": [{"measurement": "effect on hOtop1 currents", "setting": "[1]", "result": "potent potentiation effects"}, {"measurement": "sensitivity of channel to compound", "setting": "KV3.4", "result": "completely resistant"}, {"measurement": "sensitivity of channel to compound", "setting": "KV4.2", "result": "completely resistant"}, {"measurement": "inhibition ratio", "setting": "KV4.3", "result": 7.0, "unit": "%"}, {"measurement": "sensitivity of channel to compound", "setting": "KV7.1", "result": "completely resistant"}]}, {"smiles": "Cc1cc(NC(=O)c2ccc(Br)o2)ccc1NC(=O)c1ccco1", "note": "[B2FAMP, 5-Bromo-N-[4-(2-furoylamino)-3-methylphenyl]-2-furamide]", "values": [{"measurement": "effect on hOtop1 currents", "setting": "[1]", "result": "potent potentiation effects"}, {"measurement": "sensitivity of channel to compound", "setting": "KV3.4", "result": "completely resistant"}, {"measurement": "sensitivity of channel to compound", "setting": "KV4.2", "result": "completely resistant"}, {"measurement": "sensitivity of channel to compound", "setting": "KV4.3; vs 0.1% DMSO", "result": "completely resistant"}, {"measurement": "sensitivity of channel to compound", "setting": "KV7.1", "result": "completely resistant"}]}]}
